Test [1] deals with Staphylococcus aureus. The test can be described thus: Antibacterial activity against vancomycin/methicillin-susceptible Staphylococcus aureus Newman […] after 24 hrs by broth microdilution method. Type of test: functional. The procedure, abridged: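 Broth microdilution in cation-adjusted Mueller-Hinton II broth. […] Each well received ~10^5 CFU of exponential-phase bacteria and was incubated at 37 °C for 24 h. MIC was taken as the lowest concentration giving complete growth inhibition, interpreted per CLSI.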
For orientation: Dilution methods test growth across graded concentrations, often in twofold steps.

Test [2] deals with Staphylococcus aureus. The test can be described thus: Antibacterial activity against healthcare-associated methicillin-resistant/vancomycin-intermediate Staphylococcus aureus Mu50 after 24 hrs by broth microdilution method. The conditions noted are these: Mu50, 24 h. Type of test: functional. The procedure, abridged:
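Broth microdilution in cation-adjusted Mueller-Hinton II broth. DMSO stocks were diluted in broth and twofold serially from 128 to 0.0625 μg/mL or lower. Each well was inoculated with ~10^5 CFU of exponential-phase bacteria and incubated at 37 °C for 24 h. MIC was the lowest concentration giving complete growth inhibition, read per CLSI. Growth controls contained broth plus DMSO.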

SMILES strings stand for the structures. ≈ marks a conversion by molar mass, not a printed value.

The MIC90 is an inhibitory concentration at the 90% level, which refers to growth in some studies and to a panel of isolates in others. Low values mean higher susceptibility, high ones lower susceptibility.

With `CCc1ccc(CN[C@@]2(C)C[C@H](O[C@H]3[C@H](Oc4c5cc6cc4Oc4ccc(cc4Cl)[C@@H](O)[C@@H](NC(=O)[C@@H](CC(C)C)NC)C(=O)N[C@@H](CC(N)=O)C(=O)N[C@H]6C(=O)N[C@H]4C(=O)N[C@H](C(=O)N[C@H](C(=O)O)c6cc(O)c(CNCCCNC(=O)[C@H](O)[C@@H](O)[C@H](O)[C@H](O)CO)c(O)c6-c6cc4ccc6O)[C@H](O)c4ccc(c(Cl)c4)O5)O[C@H](CO)[C@@H](O)[C@@H]3O)O[C@@H](C)[C@H]2O)cc1`, the MIC90 in the test on Staphylococcus aureus [1] came out at 4 µg/mL (≈ 2.18 µM); with Staphylococcus aureus [2], 8 µg/mL (≈ 4.37 µM).

Regarding `CN[C@H](CC(C)C)C(=O)N[C@H]1C(=O)N[C@@H](CC(N)=O)C(=O)N[C@H]2C(=O)N[C@H]3C(=O)N[C@H](C(=O)N[C@H](C(=O)O)c4cc(O)c(CNCCCNC(=O)[C@H](O)[C@@H](O)[C@H](O)[C@H](O)CO)c(O)c4-c4cc3ccc4O)[C@H](O)c3ccc(c(Cl)c3)Oc3cc2cc(c3O[C@@H]2O[C@H](CO)[C@@H](O)[C@H](O)[C@H]2O[C@H]2C[C@](C)(NCc3ccc(C#C[Si](C)(C)C)cc3)[C@H](O)[C@H](C)O2)Oc2ccc(cc2Cl)[C@H]1O`, the MIC90 with Staphylococcus aureus [1] was found to be 1 µg/mL (≈ 0.526 µM); against Staphylococcus aureus [2], 2 µg/mL (≈ 1.05 µM).

On to `CN[C@H](CC(C)C)C(=O)N[C@H]1C(=O)N[C@@H](CC(N)=O)C(=O)N[C@H]2C(=O)N[C@H]3C(=O)N[C@H](C(=O)N[C@H](C(=O)O)c4cc(O)c(CNCCCNC(=O)[C@H](O)[C@@H](O)[C@H](O)[C@H](O)CO)c(O)c4-c4cc3ccc4O)[C@H](O)c3ccc(c(Cl)c3)Oc3cc2cc(c3O[C@@H]2O[C@H](CO)[C@@H](O)[C@H](O)[C@H]2O[C@H]2C[C@](C)(NCc3ccc(-c4ccncc4)cc3)[C@H](O)[C@H](C)O2)Oc2ccc(cc2Cl)[C@H]1O`, for which the MIC90 worked out at 1 µg/mL (≈ 0.532 µM) in the test with Staphylococcus aureus [1] and 4 µg/mL (≈ 2.13 µM) against Staphylococcus aureus [2].

As to `C#Cc1ccc(CN[C@@]2(C)C[C@H](O[C@H]3[C@H](Oc4c5cc6cc4Oc4ccc(cc4Cl)[C@@H](O)[C@@H](NC(=O)[C@@H](CC(C)C)NC)C(=O)N[C@@H](CC(N)=O)C(=O)N[C@H]6C(=O)N[C@H]4C(=O)N[C@H](C(=O)N[C@H](C(=O)O)c6cc(O)c(CN[C@H]7C(O)O[C@H](CO)[C@H](O)[C@@H]7O)c(O)c6-c6cc4ccc6O)[C@H](O)c4ccc(c(Cl)c4)O5)O[C@H](CO)[C@@H](O)[C@@H]3O)O[C@@H](C)[C@H]2O)cc1` (some centres undefined), the MIC90 worked out at 2 µg/mL (≈ 1.14 µM) against Staphylococcus aureus [1] and 8 µg/mL (≈ 4.56 µM) against Staphylococcus aureus [2].

In the case of `CCCCCCCCCCNCCN[C@@]1(C)C[C@H](O[C@H]2[C@H](Oc3c4cc5cc3Oc3ccc(cc3Cl)[C@@H](O)[C@@H](NC(=O)[C@@H](CC(C)C)NC)C(=O)N[C@@H](CC(N)=O)C(=O)N[C@H]5C(=O)N[C@H]3C(=O)N[C@H](C(=O)N[C@H](C(=O)O)c5cc(O)c(CNCCO[C@@H]6O[C@H](CO)[C@H](O)[C@H](O)[C@H]6O)c(O)c5-c5cc3ccc5O)[C@H](O)c3ccc(c(Cl)c3)O4)O[C@H](CO)[C@@H](O)[C@@H]2O)O[C@@H](C)[C@H]1O`, the MIC90 stood at 0.5 µg/mL (≈ 0.268 µM) against Staphylococcus aureus [1] and 2 µg/mL (≈ 1.07 µM) in the test with Staphylococcus aureus [2].

As for `CCc1ccc(CN[C@@]2(C)C[C@H](O[C@H]3[C@H](Oc4c5cc6cc4Oc4ccc(cc4Cl)[C@@H](O)[C@@H](NC(=O)[C@@H](CC(C)C)NC)C(=O)N[C@@H](CC(N)=O)C(=O)N[C@H]6C(=O)N[C@H]4C(=O)N[C@H](C(=O)N[C@H](C(=O)O)c6cc(O)c(CNCCO)c(O)c6-c6cc4ccc6O)[C@H](O)c4ccc(c(Cl)c4)O5)O[C@H](CO)[C@@H](O)[C@@H]3O)O[C@@H](C)[C@H]2O)cc1`, the results for the MIC90 in the test on Staphylococcus aureus [1] and against Staphylococcus aureus [2] were 2 µg/mL (≈ 1.22 µM) and 4 µg/mL (≈ 2.44 µM), respectively.

Regarding `CCCCCCCCCCNCCN[C@@]1(C)C[C@H](O[C@H]2[C@H](Oc3c4cc5cc3Oc3ccc(cc3Cl)[C@@H](O)[C@@H](NC(=O)[C@@H](CC(C)C)NC)C(=O)N[C@@H](CC(N)=O)C(=O)N[C@H]5C(=O)N[C@H]3C(=O)N[C@H](C(=O)N[C@H](C(=O)O)c5cc(O)c(CNCCO[C@@H]6O[C@H](CO)[C@@H](O)[C@H](O)[C@H]6O)c(O)c5-c5cc3ccc5O)[C@H](O)c3ccc(c(Cl)c3)O4)O[C@H](CO)[C@@H](O)[C@@H]2O)O[C@@H](C)[C@H]1O`, the MIC90 in the test with Staphylococcus aureus [1] came out at 4 µg/mL (≈ 2.14 µM); against Staphylococcus aureus [2] it was 16 µg/mL (≈ 8.57 µM).
